# Test results as given in ChEMBL document CHEMBL5329183, “Naphthylthiazoles: a class of broad-spectrum antifungals” (RSC Med Chem, 2023).
# Tests used:
# Candida albicans [1] = test: Antifungal activity against wild type Candida albicans SC5314 assessed as inhibition of fungal growth; assay type: functional
# Candida albicans [2] = test: Antifungal activity against Candida albicans ATCC 10231 assessed as inhibition of fungal growth incubated for 24 hrs by broth microdilution method; assay type: functional
# Procedure, shortened: (§1)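 Broth microdilution per CLSI guidelines against clinical isolates, incubated at 35 °C for 24 h (Candida, Aspergillus) or 48 h (Cryptococcus). MIC was the lowest concentration giving 50% growth inhibition.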
# Candida albicans [3] = test: Antifungal activity against Candida albicans NR 29448 assessed as inhibition of fungal growth incubated for 24 hrs by broth microdilution method; assay type: functional
# Procedure, shortened: (§2)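 Clinical isolate; CLSI broth microdilution over a range of concentrations (media listed: RPMI 1640, MOPS, YPD). MIC taken as lowest concentration giving 50% growth inhibition after 24 h at 35 °C.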
# [Candida] auris [4] = Antifungal activity against Candida auris 381 assessed as inhibition of fungal growth incubated for 24 hrs by broth microdilution method; assay type: functional; details: Candidozyma auris; procedure, shortened: as §2
# [Candida] auris [5] = Antifungal activity against Candida auris 382 assessed as inhibition of fungal growth incubated for 24 hrs by broth microdilution method; assay type: functional; details: Candidozyma auris; procedure, shortened: as §2
# [Candida] auris [6] = Antifungal activity against Candida auris 383 assessed as inhibition of fungal growth incubated for 24 hrs by broth microdilution method; assay type: functional; details: Candidozyma auris; procedure, shortened: as §2
# Nakaseomyces glabratus [7] = test: Antifungal activity against Candida glabrata ATCC 66032 assessed as inhibition of fungal growth incubated for 24 hrs by broth microdilution method; assay type: functional; procedure, shortened: as §2
# Nakaseomyces glabratus [8] = test: Antifungal activity against Candida glabrata ATCC MYA2950 assessed as inhibition of fungal growth incubated for 24 hrs by broth microdilution method; assay type: functional; procedure, shortened: as §2
# Candida parapsilosis [9] = test: Antifungal activity against Candida parapsilosis ATCC 22019 assessed as inhibition of fungal growth incubated for 24 hrs by broth microdilution method; assay type: functional; details: Lodderomyces parapsilosis; procedure, shortened: as §2
# Candida parapsilosis [10] = test: Antifungal activity against Candida parapsilosis CAB 502638 assessed as inhibition of fungal growth incubated for 24 hrs by broth microdilution method; assay type: functional; details: Lodderomyces parapsilosis; procedure, shortened: as §1
# Pichia kudriavzevii [11] = test: Antifungal activity against Candida krusei CAB 396420 assessed as inhibition of fungal growth incubated for 24 hrs by broth microdilution method; assay type: functional; procedure, shortened: as §1
# Pichia kudriavzevii [12] = test: Antifungal activity against Candida krusei ATCC 34135 assessed as inhibition of fungal growth incubated for 24 hrs by broth microdilution method; assay type: functional; procedure, shortened: as §1
# Cryptococcus neoformans [13] = test: Antifungal activity against Cryptococcus neoformans NR 41298 assessed as inhibition of fungal growth incubated for 48 hrs by broth microdilution method; assay type: functional
# Procedure, shortened: (§3)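 Clinical isolate; CLSI broth microdilution over a range of concentrations (media listed: RPMI 1640, MOPS, YPD). MIC read as lowest concentration inhibiting growth by 50% after 48 h incubation at 35 °C.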
# Cryptococcus neoformans [14] = test: Antifungal activity against Cryptococcus neoformans NR 41300 assessed as inhibition of fungal growth incubated for 48 hrs by broth microdilution method; assay type: functional; procedure, shortened: as §3
# Cryptococcus neoformans [15] = test: Antifungal activity against Cryptococcus neoformans NR 48770 assessed as inhibition of fungal growth incubated for 48 hrs by broth microdilution method; assay type: functional; procedure, shortened: as §3
# Cryptococcus neoformans [16] = test: Antifungal activity against Cryptococcus neoformans NR 41299 assessed as inhibition of fungal growth incubated for 48 hrs by broth microdilution method; assay type: functional; procedure, shortened: as §3
# Cryptococcus neoformans [17] = test: Antifungal activity against Cryptococcus neoformans NR 48767 assessed as inhibition of fungal growth incubated for 48 hrs by broth microdilution method; assay type: functional; procedure, shortened: as §3
# Cryptococcus neoformans [18] = test: Antifungal activity against Cryptococcus neoformans NR 48771 assessed as inhibition of fungal growth incubated for 48 hrs by broth microdilution method; assay type: functional; procedure, shortened: as §3
# Cryptococcus neoformans [19] = test: Antifungal activity against Cryptococcus neoformans NR 48773 assessed as inhibition of fungal growth incubated for 48 hrs by broth microdilution method; assay type: functional; procedure, shortened: as §3
# [20] = Antifungal activity against Cryptococcus gattii NR 43210 assessed as inhibition of fungal growth incubated for 48 hrs by broth microdilution method; assay type: functional, Cryptococcus gattii VGI; procedure, shortened: as §1
# [21] = Antifungal activity against Cryptococcus gattii NR 43209 assessed as inhibition of fungal growth incubated for 48 hrs by broth microdilution method; assay type: functional, Cryptococcus gattii VGI; procedure, shortened: as §1
# [22] = Antifungal activity against Cryptococcus gattii NR 43213 assessed as inhibition of fungal growth incubated for 48 hrs by broth microdilution method; assay type: functional, Cryptococcus gattii VGI; procedure, shortened: as §1
# [23] = Antifungal activity against Cryptococcus gattii NR 43214 assessed as inhibition of fungal growth incubated for 48 hrs by broth microdilution method; assay type: functional, Cryptococcus gattii VGI; procedure, shortened: as §1
# [24] = Antifungal activity against Cryptococcus gattii NR 43216 assessed as inhibition of fungal growth incubated for 48 hrs by broth microdilution method; assay type: functional, Cryptococcus gattii VGI; procedure, shortened: as §1
# Vero = test: Cytotoxicity against African green monkey Vero cells assessed as inhibition of cell viability at 16 ug/ml incubated for 2 hrs by MTS assay; assay type: toxicity, cell-based; details: chlorocebus sabaeus, dose 16 µg/ml
# [25] = Cytotoxicity against African green monkey Vero cells assessed as inhibition of cell viability incubated for 2 hrs by MTS assay; assay type: toxicity, cell-based; details: chlorocebus sabaeus
# Procedure, shortened: (§4)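 Vero cells were grown in MEM with 10% FBS, 1 mM sodium pyruvate and penicillin–streptomycin, then exposed to compounds for 2 h at 37 °C, 5% CO2, in triplicate. MTS was added for 3 h and OD490 read. Viability was expressed as % of DMSO-matched controls (mean ± SD).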
# [26] = Cytotoxicity against African green monkey Vero cells assessed as cell viability at 8 ug/ml incubated for 2 hrs by MTS assay; assay type: toxicity, cell-based; details: chlorocebus sabaeus, at 8 µg/mL, read-out: Activity; procedure, shortened: as §4
# Lactobacillus gasseri = test: Antibacterial activity against Lactobacillus gasseri HM400 assessed as inhibition of bacterial growth; assay type: toxicity, organism-based
# [27] = Antibacterial activity against Lactobacillus casei HM334 assessed as inhibition of bacterial growth; assay type: toxicity; details: lacticaseibacillus casei
# [28] = Antibacterial activity against Lactobacillus crispatus HM370 assessed as inhibition of bacterial growth; assay type: toxicity
# [29] = Apparent permeability of the compound measured after 4 hrs by PAMPA assay; assay type: ADME
# Procedure, shortened: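 PAMPA: compound was placed in pH 6.5 donor buffer across a lipid-pretreated PVDF filter from pH 7.4 acceptor buffer, and incubated 4 h at ambient temperature. Donor and acceptor amounts at start and end were measured by UV absorbance to give apparent permeability.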
# Staphylococcus aureus = test: Antibacterial activity against Methicillin-resistant Staphylococcus aureus USA300 assessed as inhibition of bacterial growth; assay type: functional
# Clostridioides difficile = test: Antibacterial activity against Clostridium difficile ATCC BAA1870 assessed as inhibition of bacterial growth; assay type: functional
# Escherichia coli [30] = test: Antibacterial activity against Escherichia coli JW55031 harboring tolC mutant assessed as inhibition of bacterial growth; assay type: functional
# Escherichia coli [31] = test: Antibacterial activity against wild type Escherichia coli BW25113 assessed as inhibition of bacterial growth; assay type: functional
# Aspergillus fumigatus [32] = test: Antifungal activity against Aspergillus fumigatus NR 35303 assessed as inhibition of fungal growth incubated for 24 hrs by broth microdilution method; assay type: functional; procedure, shortened: as §1
# Aspergillus fumigatus [33] = test: Antifungal activity against Aspergillus fumigatus NR 35304 assessed as inhibition of fungal growth incubated for 24 hrs by broth microdilution method; assay type: functional; procedure, shortened: as §1
compound,measurement,setting,value
C[C@@H]1[C@H](O)[C@@H](C)/C=C/C=C/C=C/C=C/C=C/C=C/C=C/[C@H](O[C@@H]2O[C@H](C)[C@@H](O)[C@H](N)[C@@H]2O)C[C@@H]2O[C@](O)(C[C@@H](O)C[C@@H](O)[C@H](O)CC[C@@H](O)C[C@@H](O)CC(=O)O[C@H]1C)C[C@H](O)[C@H]2C(=O)O [AMPHOTERICIN B],MIC,Candida albicans [1],1 µg/mL
same,MIC,Candida albicans [2],1 µg/mL
same,MIC,Candida albicans [3],1 µg/mL
same,MIC,[Candida] auris [4],0.5 µg/mL
same,MIC,[Candida] auris [5],1 µg/mL
same,MIC,[Candida] auris [6],1 µg/mL
same,MIC,Nakaseomyces glabratus [7],2 µg/mL
same,MIC,Nakaseomyces glabratus [8],1 µg/mL
same,MIC,Candida parapsilosis [9],0.5 µg/mL
same,MIC,Candida parapsilosis [10],0.5 µg/mL
same,MIC,Pichia kudriavzevii [11],2 µg/mL
same,MIC,Pichia kudriavzevii [12],2 µg/mL
same,MIC,Cryptococcus neoformans [13],1 µg/mL
same,MIC,Cryptococcus neoformans [14],1 µg/mL
same,MIC,Cryptococcus neoformans [15],1 µg/mL
same,MIC,Cryptococcus neoformans [16],1 µg/mL
same,MIC,Cryptococcus neoformans [17],1 µg/mL
same,MIC,Cryptococcus neoformans [18],1 µg/mL
same,MIC,Cryptococcus neoformans [19],1 µg/mL
same,MIC,[20],1 µg/mL
same,MIC,[21],1 µg/mL
same,MIC,[22],1 µg/mL
same,MIC,[23],1 µg/mL
same,MIC,[24],1 µg/mL
same,Activity,Vero,Toxic
same,CC50 at 2 h,[25],~8 µg/mL
same,"viability at 2 h, 8 ug/ml",[26],58%
same,MIC,Lactobacillus gasseri,> 128 µg/mL
same,MIC,[27],> 128 µg/mL
same,MIC,[28],> 128 µg/mL
CC(C)NCC(O)COc1cccc2ccccc12 (centres undefined) [PROPRANOLOL],Papp at 4 h,[29],76.6 ×10⁻⁶ cm/s
Cc1nc(-c2ccc3ccccc3c2)sc1-c1nnc(N[C@H]2CC[C@H](N)CC2)o1,MIC,Staphylococcus aureus,64 µg/mL
same,MIC,Clostridioides difficile,64 µg/mL
same,MIC,Escherichia coli [30],> 64 µg/mL
same,MIC,Escherichia coli [31],> 64 µg/mL
same,MIC,Candida albicans [1],64 µg/mL
Cc1nc(-c2ccc3ccccc3c2)sc1-c1nnc(NCCN)o1,MIC,Staphylococcus aureus,32 µg/mL
same,MIC,Clostridioides difficile,64 µg/mL
same,MIC,Escherichia coli [30],64 µg/mL
same,MIC,Escherichia coli [31],> 64 µg/mL
same,MIC,Candida albicans [1],32 µg/mL
CC(C(=O)O)c1cccc(C(=O)c2ccccc2)c1 (centres undefined) [KETOPROFEN],Papp at 4 h,[29],10.2 ×10⁻⁶ cm/s
Cc1nc(-c2ccc3ccccc3c2)sc1-c1nnc(N2CCC[C@H]2CO)o1,MIC,Staphylococcus aureus,> 64 µg/mL
same,MIC,Clostridioides difficile,> 64 µg/mL
same,MIC,Escherichia coli [30],> 64 µg/mL
same,MIC,Escherichia coli [31],> 64 µg/mL
same,MIC,Candida albicans [1],> 64 µg/mL
Cc1nc(-c2ccc3ccccc3c2)sc1-c1nnc(N2CCC[C@@H]2C(N)=O)o1,MIC,Staphylococcus aureus,> 64 µg/mL
same,MIC,Clostridioides difficile,> 64 µg/mL
same,MIC,Escherichia coli [30],> 64 µg/mL
same,MIC,Escherichia coli [31],> 64 µg/mL
same,MIC,Candida albicans [1],> 64 µg/mL
CCC(C)n1ncn(-c2ccc(N3CCN(c4ccc(OCC5COC(Cn6cncn6)(c6ccc(Cl)cc6Cl)O5)cc4)CC3)cc2)c1=O (centres undefined) [ITRACONAZOLE],MIC,Aspergillus fumigatus [32],1 µg/mL
same,MIC,Aspergillus fumigatus [33],1 µg/mL
Cc1nc(-c2ccc3ccccc3c2)sc1-c1nnc(N2CC[C@@H](N(C)C)C2)o1,MIC,Staphylococcus aureus,4 µg/mL
same,MIC,Clostridioides difficile,16 µg/mL
same,MIC,Escherichia coli [30],32 µg/mL
same,MIC,Escherichia coli [31],> 64 µg/mL
same,MIC,Candida albicans [1],32 µg/mL
Cc1nc(-c2ccc3ccccc3c2)sc1-c1nnc(NCC(=N)N)o1,MIC,Staphylococcus aureus,> 64 µg/mL
same,MIC,Clostridioides difficile,64 µg/mL
same,MIC,Escherichia coli [30],> 64 µg/mL
same,MIC,Escherichia coli [31],> 64 µg/mL
same,MIC,Candida albicans [1],32 µg/mL
